Experimental data taken from ChEMBL document CHEMBL1139893, “Triterpene glycosides from the flower petals of sunflower (Helianthus annuus) and their anti-inflammatory activity” (2007).

Experiments:
Mus musculus [1] = assay: Inhibitory ratio of TPA-induced edema in presence of drug to TPA-induced edema in ICR mouse; type: functional
In short: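 Topical sample at 1.0 mg/ear, or CHCl3-MeOH (1:1, 20 µL) vehicle control, given about 30 min before TPA (1.7 nmol in 20 µL acetone) on the right ear of female ICR mice. Ear thickness was gauged before and 6 h after TPA. InhR = [(Edema A − Edema B)/Edema A] × 100. Mean of five mice, Student's t-test.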

Mus musculus [2] = assay: Antiinflammatory activity in ICR mouse assessed as inhibition of TPA-induced edema per ear applied topically 30 mins before TPA treatment; type: functional
In short: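 Female SPF ICR mice. TPA (1.7 nmol, 1 µg) in 20 µL acetone was applied to the right ear only, 10 µL to each of the inner and outer surfaces. Sample or vehicle (CHCl3-MeOH 1:1, 20 µL) was applied topically about 30 min beforehand. Ear thickness was read with a pocket gauge before and 6 h after TPA. ID50 came from probit-graphic interpolation across four dose levels, five mice each.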

Row | SMILES | Ratio (Mus musculus [1]) | ID50 (Mus musculus [2])
1 | C[C@@H]1O[C@@H](O[C@H]2[C@H](O[C@H]3CC[C@]4(C)[C@H]5CC=C6[C@@H]7CC(C)(C)CC[C@]7(C(=O)O[C@@H]7OC[C@H](O)[C@H](O)[C@H]7O[C@@H]7O[C@@H](C)[C@H](O[C@@H]8O[C@H](CO)[C@@H](O)[C@H](O)[C@H]8O)[C@@H](O)[C@H]7O)CC[C@@]6(C)[C@]5(C)CC[C@H]4C3(C)C)O[C@H](CO)[C@@H](O[C@@H]3OC[C@@H](O)[C@H](O)[C@H]3O)[C@@H]2O)[C@H](O)[C@H](O)[C@H]1O [HELIANTHOSIDE 1] | 71% | 144 nmol
2 | C[C@@H]1O[C@@H](O[C@@H]2[C@@H](O)[C@H](O[C@H]3CC[C@]4(C)[C@H]5CC=C6[C@@H]7CC(C)(C)CC[C@]7(C(=O)O[C@@H]7OC[C@H](O)[C@H](O)[C@H]7O[C@@H]7O[C@@H](C)[C@H](O[C@@H]8O[C@H](CO)[C@@H](O)[C@H](O)[C@H]8O)[C@@H](O)[C@H]7O)[C@H](O)C[C@@]6(C)[C@]5(C)CC[C@H]4C3(C)C)O[C@H](CO)[C@H]2O[C@@H]2OC[C@@H](O)[C@H](O)[C@H]2O)[C@H](O)[C@H](O)[C@H]1O [HELIANTHOSIDE 2] | 77% | 135 nmol
3 | C[C@@H]1O[C@@H](O[C@H]2[C@H](O[C@H]3CC[C@]4(C)[C@H]5CC=C6[C@@H]7CC(C)(C)CC[C@]7(C(=O)O[C@@H]7O[C@H](CO)[C@@H](O)[C@H](O)[C@H]7O[C@@H]7O[C@@H](C)[C@H](O[C@@H]8O[C@H](CO)[C@@H](O)[C@H](O)[C@H]8O)[C@@H](O)[C@H]7O)[C@H](O)C[C@@]6(C)[C@]5(C)CC[C@H]4C3(C)C)O[C@H](CO)[C@@H](O[C@@H]3OC[C@@H](O)[C@H](O)[C@H]3O)[C@@H]2O)[C@H](O)[C@H](O)[C@H]1O [HELIANTHOSIDE 3] | 73% | 156 nmol
4 | C[C@@H]1O[C@@H](O[C@@H]2[C@@H](O)[C@H](O[C@H]3CC[C@@]4(C)[C@@H](CC[C@]5(C)[C@@H]4CC=C4[C@@H]6CC(C)(C)CC[C@]6(C(=O)O[C@@H]6OC[C@@H](O)[C@H](O)[C@H]6O[C@@H]6O[C@@H](C)[C@H](O[C@@H]7O[C@H](CO)[C@@H](O)[C@H](O)[C@H]7O)[C@@H](O)[C@H]6O)[C@H](O)C[C@]45C)[C@]3(C)CO)O[C@H](CO)[C@H]2O[C@@H]2OC[C@@H](O)[C@H](O)[C@H]2O)[C@H](O)[C@H](O)[C@H]1O [HELIANTHOSIDE 4] | 75% | 262 nmol
5 | C[C@@H]1O[C@@H](O[C@@H]2[C@@H](O)[C@H](O[C@H]3CC[C@]4(C)[C@H]5CC=C6[C@@H]7CC(C)(C)CC[C@]7(C(=O)O[C@@H]7O[C@H](CO)[C@@H](O)[C@H](O)[C@H]7O[C@@H]7O[C@@H](C)[C@H](O)[C@@H](O)[C@H]7O)[C@H](O)C[C@@]6(C)[C@]5(C)CC[C@H]4C3(C)C)O[C@H](CO)[C@H]2O[C@@H]2OC[C@@H](O)[C@H](O)[C@H]2O)[C@H](O)[C@H](O)[C@H]1O [HELIANTHOSIDE 5] | 63% | 155 nmol
6 | C[C@@H]1O[C@@H](O[C@H]2CC[C@]3(C)[C@H]4CC=C5[C@@H]6CC(C)(C)CC[C@]6(C(=O)OC6OC[C@@H](O)[C@@H](O)[C@@H]6O[C@@H]6O[C@@H](C)[C@H](O[C@@H]7O[C@H](CO)[C@@H](O)[C@H](O)[C@H]7O)[C@@H](O)[C@H]6O)[C@H](O)C[C@@]5(C)[C@]4(C)CC[C@H]3C2(C)C)[C@H](O)[C@H](O)[C@H]1OC1OC[C@@H](O)[C@H](O)[C@H]1O (stereo partly specified) [HELIANTHOSIDE B] | 80% | 65 nmol
7 | C[C@]12CCC(=O)C=C1CC[C@@H]1[C@@H]2[C@@H](O)C[C@@]2(C)[C@H]1CC[C@]2(O)C(=O)CO [HYDROCORTISONE] | 99% | 83 nmol
8 | COc1ccc2c(c1)c(CC(=O)O)c(C)n2C(=O)c1ccc(Cl)cc1 [INDOMETHACIN] | 96% | 838 nmol
